This is an account of results in ChEMBL document CHEMBL4138180, “neo-Clerodane Diterpenoids from Salvia polystachya Stimulate the Expression of Extracellular Matrix Components in Human Dermal Fibroblasts” (2017).

Activity calls are given as the source filed them. No cut-off for these calls is given here.

The test system of assay [1] is NHDF. Put plainly: Upregulation of COL1A1 mRNA expression in HDF at 100 uM after 48 hrs by RT-PCR analysis. The format is functional, cell-based. The following applies: Homo sapiens. In outline: (§1)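 Positive control: ascorbic acid at 100 μM in basal medium (L15 Leibovitz, 10% FBS, antibiotics) added to normal human dermal fibroblasts at 70% confluence, 48 h, 37 °C. Total RNA reverse-transcribed with oligo dT, PCR 30 cycles, bands on 1.5% agarose quantified and normalized to GAPDH mRNA. Mean ± SD versus basal-medium control, one-way ANOVA.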

Assay [2] deals with NHDF. Put plainly: Upregulation of elastin mRNA expression in HDF at 100 uM after 48 hrs by RT-PCR analysis. The format is functional, cell-based. Particulars: Homo sapiens. In outline: as §1
Assay [3] concerns NHDF. Put plainly: Upregulation of COL1A1 mRNA expression in HDF at 0.29 to 29.3 uM after 48 hrs by RT-PCR analysis. The assay is classed as functional, cell-based. The following applies: Homo sapiens. In outline:
(§2)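 Primary dermal fibroblasts from surgical biopsies, collagenase-dissociated and grown in L15 with 10% FBS at 37 °C. Total RNA (1 μg) was reverse-transcribed with oligo dT. PCR ran 30 cycles and products were run on 1.5% agarose. Bands were quantified and normalized to GAPDH, giving fold over the basal-medium control as mean ± SD, with one-way ANOVA.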

The test system of assay [4] is NHDF. Put plainly: Upregulation of […] mRNA expression in HDF at 0.29 uM after 48 hrs by RT-PCR analysis relative to control. The assay is classed as functional, Homo sapiens. The gist of the method:
as §2

Assay [5] deals with NHDF. Put plainly: Upregulation of […] mRNA expression in HDF at 2.93 uM after 48 hrs by RT-PCR analysis relative to control. The assay is classed as functional, Homo sapiens. The gist of the method:
as §2

The subject of assay [6] is NHDF. Put plainly: Upregulation of COL5A1 mRNA expression in HDF at 2.93 uM after 48 hrs by RT-PCR analysis relative to control. The format is functional, Homo sapiens. The gist of the method: as §2
In assay [7] the test system is NHDF. Put plainly: Upregulation of elastin mRNA expression in HDF at 0.29 to 29.3 uM after 48 hrs by RT-PCR analysis relative to control. The assay is classed as functional, Homo sapiens. The gist of the method: as §2
Assay [8] concerns NHDF. Put plainly: Inhibition of elastin mRNA expression in HDF at 0.29 to 29.3 uM after 48 hrs by RT-PCR analysis. The format is functional, cell-based. The following applies: Homo sapiens. The gist of the method:
as §2

In assay [9] the test system is Escherichia coli. Put plainly: Antibacterial activity against Escherichia coli at 0.5 to 8 ug after 18 hrs by agar disc diffusion method. The format is functional, organism-based. The gist of the method:
(§3)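 Bacteria suspended in saline at 10^8 CFU mL−1; 0.1 mL spread on nutrient agar (pH 6.8). Filter-paper disks carrying 8, 4, 2, 1 and 0.5 μg of compound (in DMSO) placed on the plates. Incubated aerobically at 37 °C for 18 h. Inhibition zone measured by caliper. Ampicillin and DMSO disks served as controls.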

Assay [10] has as its system Bacillus sp. Put plainly: Antibacterial activity against Bacillus sp. at 0.5 to 8 ug after 18 hrs by agar disc diffusion method. The format is functional, organism-based. The gist of the method: as §3
Background: In agar diffusion tests the substance spreads into inoculated agar from a disc or well.

Assay [11] has as its system Candida albicans. Put plainly: Antifungal activity against Candida albicans ATCC 10235 at 0.5 to 8 ug after 24 hrs by agar disc diffusion method. The format is functional, organism-based. The gist of the method: (§4)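 Qualitative disk diffusion on potato dextrose agar. Fungal inoculum at a final 10^5 CFU mL−1. Disks carried 8, 4, 2, 1 and 0.5 μg of compound in DMSO. Incubated aerobically at 37 °C for 24 h. Growth-inhibition zone measured by caliper. Amphotericin B and DMSO disks served as controls.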

Assay [12] has as its system Nakaseomyces glabratus. Put plainly: Antifungal activity against Candida glabrata CBS 138 at 0.5 to 8 ug after 24 hrs by agar disc diffusion method. The assay is classed as functional, organism-based. In outline: as §4
Assay [13] concerns NHDF. Put plainly: Upregulation of COL1A1 mRNA expression in HDF at 0.28 uM after 48 hrs by RT-PCR analysis relative to control. The format is functional, Homo sapiens. The gist of the method: (§5)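 Normal human dermal fibroblasts from plastic-surgery biopsies, collagenase-disaggregated, grown in L15 Leibovitz with 10% FBS and penicillin/streptomycin at 37 °C. At 70% confluence refed with medium containing 0.26−0.29, 2.56−2.93 or 25.6−29.3 μM compound for 48 h. Total RNA, oligo-dT RT-PCR, 30 cycles, agarose gel band densitometry normalized to GAPDH. Fold versus basal-medium control, mean ± SD, one-way ANOVA.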

For assay [14], the system named is NHDF. Put plainly: Upregulation of […] mRNA expression in HDF at 0.28 to 27.9 uM after 48 hrs by RT-PCR analysis relative to control. The format is functional, Homo sapiens. The gist of the method: as §5
Assay [15] concerns NHDF. Put plainly: Upregulation of COL5A1 mRNA expression in HDF at 0.28 uM after 48 hrs by RT-PCR analysis relative to control. The assay is classed as functional, Homo sapiens. In outline: as §5
In assay [16] the test system is NHDF. Put plainly: Upregulation of elastin mRNA expression in HDF at 0.28 to 27.9 uM after 48 hrs by RT-PCR analysis relative to control. The assay is classed as functional, Homo sapiens. In outline: as §5
In assay [17] the test system is NHDF. Put plainly: Inhibition of elastin mRNA expression in HDF at 0.28 to 27.9 uM after 48 hrs by RT-PCR analysis. The format is functional, cell-based. The following applies: Homo sapiens. In outline: as §5
Assay [18] concerns NHDF. Put plainly: Upregulation of COL1A1 mRNA expression in HDF at 29.2 uM after 48 hrs by RT-PCR analysis relative to control. The assay is classed as functional, Homo sapiens. In outline: as §5
Assay [19] has as its system NHDF. Put plainly: Upregulation of elastin mRNA expression in HDF at 0.29 to 29.2 uM after 48 hrs by RT-PCR analysis. The assay is classed as functional, cell-based. Particulars: Homo sapiens. In outline:
as §5

For assay [20], the system named is NHDF. Put plainly: Inhibition of elastin mRNA expression in HDF at 0.29 to 29.2 uM after 48 hrs by RT-PCR analysis. The format is functional, cell-based. The following applies: Homo sapiens. In outline: as §5

Turning to `O=C1O[C@H]([C@@H](O)CO)C(O)=C1O`, the result in [1] and in assay [2] was Active.

With `C[C@]12C[C@H](c3ccoc3)OC(=O)[C@H]1CC[C@@]13COC(=O)C1=CC=C[C@H]32`, the outcome in [3], in assay [9], in assay [10], in assay [11] and in assay [12] was inactive. In addition, the “fold change (FC)” value in assay [4] was 2.5; in [5], 3.4; in assay [6] it was 2.5; in assay [7], 2.1 - 3.4. The inhibition result in assay [8] was “inactive”.

`C[C@@H]1[C@H]2C[C@@]34COC(=O)[C@H]3C[C@H]3O[C@H]3[C@H]4[C@@]13C[C@H](c1ccoc1)O[C@H]3O2`: the “fold change (FC)” value in assay [13] is given as 1.6; in assay [14], 2.1 - 2.5; in [15] it was 2.2; in assay [16] it was 2.7 - 3.2. Also, the inhibition result in [17] is “inactive”. In addition, the outcome in assay [9], in [10], in [11] and in [12] was inactive.

Consider `C[C@@H]1[C@H]2C[C@@]34COC(=O)[C@H]3CC=C[C@H]4[C@@]13C[C@H](c1ccoc1)O[C@H]3O2`, for which the “fold change (FC)” value in assay [18] came out at 1.6. In assay [19], the result was Active. The inhibition result in [20] was “inactive”.
